Experimental data taken from ChEMBL document CHEMBL4602686, “A Meroisoprenoid, Heptenolides, and C-Benzylated Flavonoids from Sphaerocoryne gracilis ssp. gracilis” (J Nat Prod, 2020).
Active and inactive are the calls of the source. No cut-off for these calls is given here.

Assays:
Plasmodium falciparum [1] = assay: Antimalarial activity against chloroquine-sensitive Plasmodium falciparum 3D7 assessed as reduction in parasite growth at 20 uM incubated for 72 hrs by DAPI staining based fluorescence assay; type: functional, organism-based
In short: (§1)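 Asexual P. falciparum 3D7 growth read by a high-content imaging assay. Each compound was tested at one concentration: 20 μM for line 1 and 40 μM for line 2. The value is percentage growth inhibition. The 20 μM values are the mean of at least two independent measurements.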

Plasmodium falciparum [2] = assay: Antimalarial activity against chloroquine-resistant Plasmodium falciparum Dd2 assessed as reduction in parasite growth at 20 uM incubated for 72 hrs by DAPI saining based fluorescence assay; type: functional, organism-based
In short: (§2)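 P. falciparum Dd2 (chloroquine-resistant) growth read by high-content imaging. Isolates were screened at a single 40 μM concentration, and some were also given at 20 μM. Values are percentage growth inhibition, as the mean of at least two independent measurements.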

Hepacivirus hominis [3] = assay: Inhibition of (CAG)33/FF/HCV/Ren.pA51 mRNA cap-dependent translation assessed as reduction in firefly level at […] after 60 mins by dual luciferase reporter gene assay
Hepacivirus hominis [4] = assay: Inhibition of (CAG)33/FF/HCV/Ren.pA51 mRNA cap-independent translation assessed as reduction in renilla level at […] after 60 mins by dual luciferase reporter gene assay
Plasmodium falciparum [5] = assay: Antimalarial activity against chloroquine-sensitive Plasmodium falciparum 3D7 assessed as reduction in parasite growth at 40 uM incubated for 72 hrs by DAPI staining based fluorescence assay; type: functional, organism-based; in short: as §1
Plasmodium falciparum [6] = assay: Antimalarial activity against chloroquine-resistant Plasmodium falciparum Dd2 assessed as reduction in parasite growth at 40 uM incubated for 72 hrs by DAPI staining based fluorescence assay; type: functional, organism-based; in short: as §2
Plasmodium falciparum [7] = assay: Antimalarial activity against chloroquine-sensitive Plasmodium falciparum 3D7 assessed as reduction in parasite rowth incubated for 72 hrs by DAPI staining based fluorescence assay; type: functional, organism-based; conditions: 3D7, 72 h
Plasmodium falciparum [8] = assay: Antimalarial activity against chloroquine-resistant Plasmodium falciparum Dd2 assessed as reduction in parasite growth incubated for 72 hrs by DAPI staining based fluorescence assay; type: functional, organism-based; conditions: Dd2, 72 h
HEK293 = assay: Cytotoxicity against HEK293 cells; type: cell-based; conditions: Homo sapiens
[9] = test system: Plasmodium falciparum 3D7; assay: Selectivity ratio of IC50 for HEK293 cells to IC50 for antimalarial activity against Plasmodium falciparum 3D7; conditions: human, HEK293 cells versus Plasmodium falciparum 3D7
[10] = Cytotoxicity against HEK293 cells assessed as growth inhibition at 40 uM relative to control; type: cell-based; conditions: human, read-out: GI

SMILES | Activity (Plasmodium falciparum [1]) | Activity (Plasmodium falciparum [2]) | inhibition (Hepacivirus hominis [3]) | inhibition (Hepacivirus hominis [4]) | IC50 (Plasmodium falciparum [7]) [µM] | also measured
O=C1C[C@@H](c2ccccc2)Oc2cc(O)c(Cc3cccc(O)c3O)c(O)c21 | Active | Active | inactive | inactive | – | –
O=C1C[C@@H](c2ccccc2)Oc2cc(O)cc(O)c21 | – | – | – | – | – | Activity (Plasmodium falciparum [5]): inactive; Activity (Plasmodium falciparum [6]): inactive
O=c1cc(-c2ccccc2)oc2c(Cc3cccc(O)c3O)c(O)cc(O)c12 | Active | Active | inactive | inactive | – | –
C[C@@](O)(COC(=O)/C=C/c1ccccc1)[C@H](O)COC(=O)c1ccccc1 | – | – | – | – | – | Activity (Plasmodium falciparum [5]): inactive; Activity (Plasmodium falciparum [6]): inactive
O=C1C=C/C(=C/[C@H](O)CO)O1 | – | – | – | – | 10.5 | –
O=c1cc(-c2ccccc2)oc2cc(O)cc(O)c12 | Active | Active | inactive | inactive | – | –
CC(=O)O[C@@H](/C=C1/C=CC(=O)O1)COC(=O)c1ccccc1 | – | – | – | – | 4.8 | IC50 (Plasmodium falciparum [8]): 6.7 µM; IC50 (HEK293): 11.8 µM; selectivity ratio [9]: 3
O=C1C[C@@H](c2ccccc2)Oc2c(Cc3cccc(O)c3O)c(O)c(Cc3cccc(O)c3O)c(O)c21 | – | – | inactive | inactive | – | Activity (Plasmodium falciparum [5]): inactive; Activity (Plasmodium falciparum [6]): inactive
CC(C)=CCC[C@@H](C)[C@H]1C[C@H](O)[C@@]2(C)C3=CC[C@H]4C(C)(C)[C@@H](O)CC[C@]4(C)C3=CC[C@]12C | – | – | – | – | – | Activity (Plasmodium falciparum [5]): inactive; Activity (Plasmodium falciparum [6]): inactive
O=C1C[C@@H](c2ccccc2)Oc2c(Cc3ccccc3O)c(O)c(Cc3ccccc3O)c(O)c21 [DICHAMANETIN] | – | – | – | – | 9.3 | IC50 (Plasmodium falciparum [8]): 6.7 µM; inhibition at 40 µM [10]: 75%
COC(=O)/C=C/C(=O)C[C@H](O)COC(=O)c1ccccc1 | – | – | inactive | inactive | 1.4 | IC50 (Plasmodium falciparum [8]): 4.1 µM; inhibition at 40 µM [10]: 100%
O=C1C[C@@H](c2ccccc2)Oc2c(Cc3ccccc3O)c(O)cc(O)c21 | Active | Active | – | – | – | –
O=C1C[C@@H](c2ccccc2)Oc2cc(O)c(Cc3ccccc3O)c(O)c21 | Active | Active | – | – | – | –
O=C1C=C/C(=C/[C@H](O)COC(=O)c2ccccc2)O1 | – | – | inactive | inactive | 3.7 | –
